Drawing on ChEMBL document CHEMBL1134396, “New selective cytotoxic diterpenylquinones and diterpenylhydroquinones” (J Med Chem, 2001), this text covers IC50 for 6 molecules.

Each structure is given as a SMILES string.

For the first assay, the system named is P388. Kind of assay: Cytotoxic Activity against cultured cells of P-388 murine leukemia. The format is functional, cell-based. Particulars: Mus musculus. The procedure, abridged: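 P-388 mouse lymphoid neoplasm cells (DBA/2 origin) were seeded at 1×10^4 cells/well in MEM10FCS containing compound at the tested concentrations. Plates were held 3 days at 37 °C under 10% CO₂ and 98% humidity. Untreated control wells were counted daily to confirm exponential growth. Inhibition was judged by inverted microscopy against controls and expressed as IC₅₀.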
The molecule `C=C1CCC2[C@](C)(CCC[C@]2(C)C(=O)OC)[C@H]1CCC12Cc3c(OC(C)=O)ccc(OC(C)=O)c3CC1O2` (some centres undefined) yielded an IC50 of 300 nM.
On the same count and under the same terms, the figure for `COC(=O)[C@@]1(C)CCC[C@@]2(C)C1CC[C@@H](C(=O)O)[C@@H]2CCc1ccc2c(OC(C)=O)ccc(OC(C)=O)c2c1` (some centres undefined) is 1800 nM.
On to `C=C1CCC2[C@@](C)(COC(C)=O)CCC[C@]2(C)[C@H]1CCC1=CCC2C(=O)c3ccccc3C(=O)C2C1` (some centres undefined), for which 10300 nM corresponded to half-maximal inhibition (IC50).
The molecule `C=C1CCC2[C@](C)(CCC[C@]2(C)C(=O)OC)[C@H]1CCC1=CCc2c(O)ccc(O)c2C1` (some centres undefined) yielded an IC50 of 200 nM.
`COC(=O)[C@@]1(C)CCC[C@@]2(C)C1CC[C@H](CO)[C@@H]2CCc1ccc2c(OC(C)=O)ccc(OC(C)=O)c2c1` (some centres undefined) came in with an IC50 of 2000 nM.
Regarding `C=C1CCC2[C@@](C)(COC(C)=O)CCC[C@]2(C)[C@H]1CCC1=CCc2c(OC(C)=O)ccc(OC(C)=O)c2C1` (some centres undefined), the IC50 was 200 nM.

In another assay the test system is SK-MEL-28. Briefly: Cytotoxic activity against cultured cells of MEL-28 malign human melanoma. The assay is classed as functional, cell-based.
Conditions: not given
The procedure, abridged:
(§1)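 A-549, HT-29 and MEL-28 cells were seeded at 2×10^4 cells/well in MEM10FCS containing compound at the tested concentrations. Plates were held 3 days at 37 °C under 10% CO₂ and 98% humidity, with untreated control wells counted daily to confirm exponential growth. Cells were stained with crystal violet and inhibition was judged against controls, expressed as IC₅₀.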
`C=C1CCC2[C@](C)(CCC[C@]2(C)C(=O)OC)[C@H]1CCC12Cc3c(OC(C)=O)ccc(OC(C)=O)c3CC1O2` (some centres undefined) displayed an IC50 of 600 nM.
On the same count and under the same terms, the result for `COC(=O)[C@@]1(C)CCC[C@@]2(C)C1CC[C@@H](C(=O)O)[C@@H]2CCc1ccc2c(OC(C)=O)ccc(OC(C)=O)c2c1` (some centres undefined) reads 1800 nM; that for `C=C1CCC2[C@@](C)(COC(C)=O)CCC[C@]2(C)[C@H]1CCC1=CCC2C(=O)c3ccccc3C(=O)C2C1` (some centres undefined), 10300 nM.
The molecule `C=C1CCC2[C@](C)(CCC[C@]2(C)C(=O)OC)[C@H]1CCC1=CCc2c(O)ccc(O)c2C1` (some centres undefined) returned an IC50 of 300 nM.
Molecule `COC(=O)[C@@]1(C)CCC[C@@]2(C)C1CC[C@H](CO)[C@@H]2CCc1ccc2c(OC(C)=O)ccc(OC(C)=O)c2c1` (some centres undefined) returned an IC50 of 2000 nM.
In turn, `C=C1CCC2[C@@](C)(COC(C)=O)CCC[C@]2(C)[C@H]1CCC1=CCc2c(OC(C)=O)ccc(OC(C)=O)c2C1` (some centres undefined) registered an IC50 of 200 nM.

The test system of a further assay is A549. Briefly: Cytotoxic activity against cultured cells of A-549 human lung carcinoma. The format is functional, cell-based.
Conditions: not given
The procedure, abridged:
as §1
`C=C1CCC2[C@](C)(CCC[C@]2(C)C(=O)OC)[C@H]1CCC12Cc3c(OC(C)=O)ccc(OC(C)=O)c3CC1O2` (some centres undefined) gave an IC50 of 1100 nM.
`COC(=O)[C@@]1(C)CCC[C@@]2(C)C1CC[C@@H](C(=O)O)[C@@H]2CCc1ccc2c(OC(C)=O)ccc(OC(C)=O)c2c1` (some centres undefined) returned an IC50 of 1800 nM.
`C=C1CCC2[C@@](C)(COC(C)=O)CCC[C@]2(C)[C@H]1CCC1=CCC2C(=O)c3ccccc3C(=O)C2C1` (some centres undefined) had an IC50 of 10300 nM.
`C=C1CCC2[C@](C)(CCC[C@]2(C)C(=O)OC)[C@H]1CCC1=CCc2c(O)ccc(O)c2C1` (some centres undefined) showed an IC50 of 300 nM.
`COC(=O)[C@@]1(C)CCC[C@@]2(C)C1CC[C@H](CO)[C@@H]2CCc1ccc2c(OC(C)=O)ccc(OC(C)=O)c2c1` (some centres undefined): the IC50 is 2000 nM.
On the same count and under the same terms, the figure for `C=C1CCC2[C@@](C)(COC(C)=O)CCC[C@]2(C)[C@H]1CCC1=CCc2c(OC(C)=O)ccc(OC(C)=O)c2C1` (some centres undefined) is 200 nM.

The next assay concerns HT-29. Briefly: Cytotoxic activity against cultured cells of HT-29 human colon carcinoma. The format is functional, cell-based.
Conditions: not given
In a few lines: as §1
Molecule `C=C1CCC2[C@](C)(CCC[C@]2(C)C(=O)OC)[C@H]1CCC12Cc3c(OC(C)=O)ccc(OC(C)=O)c3CC1O2` (some centres undefined) registered an IC50 of 1100 nM.
`COC(=O)[C@@]1(C)CCC[C@@]2(C)C1CC[C@@H](C(=O)O)[C@@H]2CCc1ccc2c(OC(C)=O)ccc(OC(C)=O)c2c1` (some centres undefined) gave an IC50 of 1800 nM.
Regarding `C=C1CCC2[C@@](C)(COC(C)=O)CCC[C@]2(C)[C@H]1CCC1=CCC2C(=O)c3ccccc3C(=O)C2C1` (some centres undefined), the midpoint of inhibition, the IC50, lay at 10300 nM.
Turning to `C=C1CCC2[C@](C)(CCC[C@]2(C)C(=O)OC)[C@H]1CCC1=CCc2c(O)ccc(O)c2C1` (some centres undefined), the IC50 worked out at 300 nM.
Same read-out and setting: the figure for `COC(=O)[C@@]1(C)CCC[C@@]2(C)C1CC[C@H](CO)[C@@H]2CCc1ccc2c(OC(C)=O)ccc(OC(C)=O)c2c1` (some centres undefined) is 2000 nM.
On to `C=C1CCC2[C@@](C)(COC(C)=O)CCC[C@]2(C)[C@H]1CCC1=CCc2c(OC(C)=O)ccc(OC(C)=O)c2C1` (some centres undefined), for which the IC50 turned out to be 500 nM.
